Measurements as given in article PMC1301599 (Nucleic Acids Research, 2005).

Assays:
Format in all cases: cell-based
[1] = system: constitutive CMV promoter-directed Renilla luciferase in HeLa Tet-Off/Tat/luc-f/luc-R cells; test: Control Renilla luciferase expression in HeLa cell reporter assay; conditions: chloroquine alone treatment; data not shown
Outline: (§1)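 HeLa Tet-Off/Tat/luc-f/luc-R cells (HIV-1 LTR-firefly, CMV-Renilla), 10 × 10^3/well, grown 24 h at 37°C. They were exposed 6 h in Opti-MEM with 100 µM chloroquine, with or without test compound diluted from 2.5 µM in that medium. Cells were PBS-washed, then grown 18 h in DMEM/10% FBS. Lysate firefly and Renilla luminescence was read sequentially, normalised to parallel-plate viability absorbance, and expressed as % of cells without test compound. Two replicates, three experiments.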

[2] = system: HeLa Tet-Off/Tat/luc-f/luc-R cells; test: Toxicity assay; conditions: 100 µM chloroquine; data not shown
Outline: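 This ran on a duplicate plate of HeLa Tet-Off/Tat/luc-f/luc-R cells (10 × 10^3/well, 24 h at 37°C). The plate got 6 h with 100 µM chloroquine in Opti-MEM, then a PBS wash and 18 h in DMEM/10% FBS. Live cells were quantified colorimetrically with the CellTiter 96 AQueous One reagent, absorbance at 490 nm. Two replicates in each of three experiments.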

[3] = system: HIV-1 Tat-dependent trans-activation (TAR RNA; HIV-1 LTR firefly luciferase) in HeLa Tet-Off/Tat/luc-f/luc-R cells; test: Inhibition of Tat-dependent trans-activation in HeLa cell reporter assay; conditions: for reduction of firefly luciferase activity, 6 h delivery with chloroquine: 6 h incubation in presence of 100 µM chloroquine, then 18 h growth, 0.312-2.5 µM
Outline: as §1

| Compound | level of Renilla luciferase, chloroquine alone [1] | HeLa cell viability, chloroquine alone [2] | level of firefly luciferase activity, chloroquine alone ([3]; 100 µM chloroquine, no CPP–PNA) | reduction of firefly luciferase activity, 6 h delivery with chloroquine [3] |
| --- | --- | --- | --- | --- |
| CCN(CC)CCCC(C)Nc1ccnc2cc(Cl)ccc12 (centres unmarked) [chloroquine] | reduction | No effect | not significantly affected |  |
| ATCGCTCGCACCATGC (disulfide) [scrambled conjugate 13] |  |  |  | no inhibitory activity |
| CTCCGCAGCTCAGATC (disulfide) [mismatched conjugate 13] |  |  |  | no inhibitory activity |
